Source: ChEMBL document CHEMBL4024770, “Augmentation of Anticancer Drug Efficacy in Murine Hepatocellular Carcinoma Cells by a Peripherally Acting Competitive N-Methyl-d-aspartate (NMDA) Receptor Antagonist” (J Med Chem, 2017)
The source made the active and inactive calls. No cut-off for these calls is given here.

Assays:
[1] = molecular target: Glutamate receptor ionotropic, kainate 3 (Rattus norvegicus, UniProt P42264); assay: Displacement of [3H]-KA from recombinant homomeric rat GluK3a receptor expressed in baculovirus infected Sf9 insect cell membranes by scintillation counting method
Glutamate receptor ionotropic, kainate 3, sequence (P42264 whole entry): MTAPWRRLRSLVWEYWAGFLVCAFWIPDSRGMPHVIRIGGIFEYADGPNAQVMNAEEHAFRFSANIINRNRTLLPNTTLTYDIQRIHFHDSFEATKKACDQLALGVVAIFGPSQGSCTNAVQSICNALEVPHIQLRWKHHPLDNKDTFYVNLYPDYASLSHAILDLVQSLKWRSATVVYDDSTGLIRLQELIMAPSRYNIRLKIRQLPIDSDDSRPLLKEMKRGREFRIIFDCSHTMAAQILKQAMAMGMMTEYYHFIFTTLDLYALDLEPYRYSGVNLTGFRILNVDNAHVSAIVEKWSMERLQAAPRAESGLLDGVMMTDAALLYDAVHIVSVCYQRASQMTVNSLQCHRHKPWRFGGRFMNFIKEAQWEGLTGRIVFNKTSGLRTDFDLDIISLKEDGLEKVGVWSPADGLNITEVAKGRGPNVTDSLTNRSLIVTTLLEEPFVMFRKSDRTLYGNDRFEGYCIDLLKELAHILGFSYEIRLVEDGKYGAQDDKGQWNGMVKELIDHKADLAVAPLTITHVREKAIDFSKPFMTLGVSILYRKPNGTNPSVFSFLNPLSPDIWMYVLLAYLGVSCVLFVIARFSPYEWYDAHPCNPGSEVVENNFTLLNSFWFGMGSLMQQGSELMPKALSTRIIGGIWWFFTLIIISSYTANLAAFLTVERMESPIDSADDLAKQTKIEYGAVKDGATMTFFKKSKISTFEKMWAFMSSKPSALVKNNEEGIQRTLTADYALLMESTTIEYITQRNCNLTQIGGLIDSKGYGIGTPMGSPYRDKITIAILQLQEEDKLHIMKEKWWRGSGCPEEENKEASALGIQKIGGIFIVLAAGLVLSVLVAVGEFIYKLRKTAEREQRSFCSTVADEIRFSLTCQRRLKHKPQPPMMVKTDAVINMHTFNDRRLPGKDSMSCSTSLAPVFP

[2] = Displacement of [3H]-AMPA from AMPA receptor in Sprague-Dawley rat brain synaptosomes after 30 mins by scintillation counting method; assay type: subcellular
[3] = Displacement of [3H]-KA from KA receptor in Sprague-Dawley rat brain synaptosomes after 60 mins by scintillation counting method; assay type: subcellular
[4] = Displacement of [3H]-CGP-39653 from NMDA receptor in Sprague-Dawley rat brain synaptosomes after 60 mins by scintillation counting method; assay type: subcellular
[5] = molecular target: Glutamate receptor ionotropic, kainate 1 (Rattus norvegicus, UniProt P22756); assay: Displacement of [3H]-SYM2081 from recombinant homomeric rat GluK1 (Q)1b receptor expressed in baculovirus infected Sf9 insect cell membranes by scintillation counting method
Glutamate receptor ionotropic, kainate 1, sequence (P22756 whole entry): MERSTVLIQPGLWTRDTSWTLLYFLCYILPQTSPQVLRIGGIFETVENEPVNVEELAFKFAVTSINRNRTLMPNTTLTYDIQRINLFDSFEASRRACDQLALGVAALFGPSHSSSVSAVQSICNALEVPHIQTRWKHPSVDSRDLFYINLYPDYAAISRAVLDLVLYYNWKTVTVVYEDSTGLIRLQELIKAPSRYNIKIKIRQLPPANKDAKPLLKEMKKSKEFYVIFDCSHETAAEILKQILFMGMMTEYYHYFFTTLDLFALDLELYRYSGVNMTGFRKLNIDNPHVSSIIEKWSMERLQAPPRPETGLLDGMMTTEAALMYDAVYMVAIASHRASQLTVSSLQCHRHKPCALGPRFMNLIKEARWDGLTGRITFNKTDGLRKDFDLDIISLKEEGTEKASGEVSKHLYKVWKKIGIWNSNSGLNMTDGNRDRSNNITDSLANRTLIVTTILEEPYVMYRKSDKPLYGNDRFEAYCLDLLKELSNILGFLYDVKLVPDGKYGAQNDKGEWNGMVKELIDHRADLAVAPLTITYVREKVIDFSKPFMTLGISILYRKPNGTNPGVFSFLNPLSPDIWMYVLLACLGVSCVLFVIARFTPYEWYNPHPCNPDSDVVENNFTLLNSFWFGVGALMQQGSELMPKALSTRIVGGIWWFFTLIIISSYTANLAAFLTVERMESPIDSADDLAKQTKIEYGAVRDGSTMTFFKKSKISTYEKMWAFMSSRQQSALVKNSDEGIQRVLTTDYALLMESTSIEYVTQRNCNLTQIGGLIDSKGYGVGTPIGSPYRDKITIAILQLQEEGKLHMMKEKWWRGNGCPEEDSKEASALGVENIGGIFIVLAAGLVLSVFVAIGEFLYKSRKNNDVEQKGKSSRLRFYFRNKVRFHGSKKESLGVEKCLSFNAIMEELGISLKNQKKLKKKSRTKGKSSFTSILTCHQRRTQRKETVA

[6] = molecular target: Glutamate receptor ionotropic, kainate 2 (Rattus norvegicus, UniProt P42260); assay: Displacement of [3H]-KA from recombinant homomeric rat GluK2 (V,C,R)a receptor expressed in baculovirus infected Sf9 insect cell membranes by scintillation counting method
Glutamate receptor ionotropic, kainate 2, sequence (P42260 whole entry): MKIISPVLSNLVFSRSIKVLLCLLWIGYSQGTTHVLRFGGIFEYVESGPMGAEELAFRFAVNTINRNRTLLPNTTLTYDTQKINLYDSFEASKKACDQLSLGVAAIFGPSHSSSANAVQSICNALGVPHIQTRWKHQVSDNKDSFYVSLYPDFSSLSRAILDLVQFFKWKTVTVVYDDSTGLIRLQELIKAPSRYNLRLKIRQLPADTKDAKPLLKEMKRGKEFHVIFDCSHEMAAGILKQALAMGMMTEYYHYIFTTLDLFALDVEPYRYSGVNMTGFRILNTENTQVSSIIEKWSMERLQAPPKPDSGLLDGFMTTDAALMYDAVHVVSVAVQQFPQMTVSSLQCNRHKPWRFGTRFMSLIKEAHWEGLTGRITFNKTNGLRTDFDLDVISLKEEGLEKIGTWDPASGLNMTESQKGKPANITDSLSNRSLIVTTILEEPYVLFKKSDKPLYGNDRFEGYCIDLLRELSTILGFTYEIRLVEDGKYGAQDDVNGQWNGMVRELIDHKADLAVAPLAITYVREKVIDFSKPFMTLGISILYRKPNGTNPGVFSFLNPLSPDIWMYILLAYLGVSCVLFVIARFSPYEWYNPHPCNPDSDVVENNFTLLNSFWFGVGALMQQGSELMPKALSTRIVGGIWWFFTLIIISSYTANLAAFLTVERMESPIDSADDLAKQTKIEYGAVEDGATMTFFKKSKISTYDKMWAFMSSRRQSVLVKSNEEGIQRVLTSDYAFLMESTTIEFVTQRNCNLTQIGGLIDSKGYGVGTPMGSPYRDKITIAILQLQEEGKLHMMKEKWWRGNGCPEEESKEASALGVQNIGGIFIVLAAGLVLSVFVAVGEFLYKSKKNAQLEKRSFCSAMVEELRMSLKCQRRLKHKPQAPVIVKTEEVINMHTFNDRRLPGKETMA

[7] = molecular target: Glutamate NMDA receptor; Grin1/Grin2a (Rattus norvegicus, UniProt P35439+Q00959); assay: Antagonist activity at recombinant rat GluN1a/GluN2A expressed in Xenopus laevis oocytes assessed as inhibition of glycine/glutamate-mediated current responses by two-electrode voltage clamp method; assay type: cell-based
Glutamate NMDA receptor; Grin1/Grin2a, sequence (Q00959 whole entry, other chains not shown): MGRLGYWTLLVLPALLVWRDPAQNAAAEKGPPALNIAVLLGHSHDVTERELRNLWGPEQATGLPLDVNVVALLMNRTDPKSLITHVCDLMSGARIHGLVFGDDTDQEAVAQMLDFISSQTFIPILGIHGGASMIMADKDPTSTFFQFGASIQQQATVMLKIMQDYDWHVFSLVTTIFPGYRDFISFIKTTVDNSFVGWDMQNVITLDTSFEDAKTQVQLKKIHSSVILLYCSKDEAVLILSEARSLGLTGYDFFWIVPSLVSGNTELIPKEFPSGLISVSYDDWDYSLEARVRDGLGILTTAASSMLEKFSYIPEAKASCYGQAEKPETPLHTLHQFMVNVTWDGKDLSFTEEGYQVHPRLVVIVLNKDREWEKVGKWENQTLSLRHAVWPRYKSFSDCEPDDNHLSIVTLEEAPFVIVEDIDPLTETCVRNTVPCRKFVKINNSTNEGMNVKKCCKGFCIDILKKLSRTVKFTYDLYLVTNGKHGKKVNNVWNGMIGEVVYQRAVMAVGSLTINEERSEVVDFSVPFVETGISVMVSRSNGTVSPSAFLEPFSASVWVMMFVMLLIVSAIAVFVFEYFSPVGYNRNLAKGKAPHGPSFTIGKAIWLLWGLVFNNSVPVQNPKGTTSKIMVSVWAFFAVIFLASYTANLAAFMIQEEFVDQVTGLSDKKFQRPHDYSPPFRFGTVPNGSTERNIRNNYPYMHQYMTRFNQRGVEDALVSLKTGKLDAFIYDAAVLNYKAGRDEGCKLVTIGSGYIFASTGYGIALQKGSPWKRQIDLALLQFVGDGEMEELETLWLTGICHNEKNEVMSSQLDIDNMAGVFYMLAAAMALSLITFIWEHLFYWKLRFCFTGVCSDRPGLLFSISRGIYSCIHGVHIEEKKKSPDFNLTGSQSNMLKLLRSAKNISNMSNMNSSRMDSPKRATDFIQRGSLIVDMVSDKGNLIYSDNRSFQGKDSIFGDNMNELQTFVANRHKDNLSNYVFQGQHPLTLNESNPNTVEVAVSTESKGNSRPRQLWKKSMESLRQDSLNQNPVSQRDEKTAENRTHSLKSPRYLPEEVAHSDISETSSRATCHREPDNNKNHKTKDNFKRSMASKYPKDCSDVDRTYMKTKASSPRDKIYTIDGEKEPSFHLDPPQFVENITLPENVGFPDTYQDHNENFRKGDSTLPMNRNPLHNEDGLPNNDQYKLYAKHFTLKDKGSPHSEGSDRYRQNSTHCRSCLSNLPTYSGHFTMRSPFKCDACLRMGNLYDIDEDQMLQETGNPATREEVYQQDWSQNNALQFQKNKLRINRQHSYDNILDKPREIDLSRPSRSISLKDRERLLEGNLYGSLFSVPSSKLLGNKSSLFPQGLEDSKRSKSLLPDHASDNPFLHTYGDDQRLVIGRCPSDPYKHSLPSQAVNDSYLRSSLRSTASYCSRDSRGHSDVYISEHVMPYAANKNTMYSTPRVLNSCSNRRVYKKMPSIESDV
Outline: (§1)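 Xenopus oocytes were injected with rat GluN1 and GluN2A–D cRNA (1:2) and recorded 2–6 days later by TEVC at room temperature, −40 mV, in Ba2+-containing recording solution, pH 7.4. Currents were evoked by 100 μM glycine plus glutamate at 2–3× EC50: 10 μM for GluN2A, 3 μM for GluN2B and GluN2C, 1 μM for GluN2D. IC50 from Hill fits per oocyte; Ki estimated.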

[8] = molecular target: Glutamate NMDA receptor; Grin1/Grin2b (Rattus norvegicus, UniProt P35439+Q00960); assay: Antagonist activity at recombinant rat GluN1a/GluN2B expressed in Xenopus laevis oocytes assessed as inhibition of glycine/glutamate-mediated current responses by two-electrode voltage clamp method; assay type: cell-based; outline: as §1
[9] = molecular target: Glutamate NMDA receptor; Grin1/Grin2c (Rattus norvegicus, UniProt P35439+Q00961); assay: Antagonist activity at recombinant rat GluN1a/GluN2C expressed in Xenopus laevis oocytes assessed as inhibition of glycine/glutamate-mediated current responses by two-electrode voltage clamp method; assay type: cell-based; outline: as §1
[10] = molecular target: Ionotropic glutamate receptor NMDA 1/2D (Rattus norvegicus, UniProt P35439+Q62645); assay: Antagonist activity at recombinant rat GluN1a/GluN2D expressed in Xenopus laevis oocytes assessed as inhibition of glycine/glutamate-mediated current responses by two-electrode voltage clamp method; assay type: cell-based; outline: as §1
Mus musculus [11] = species on record: Mus musculus; assay: Antagonist activity at NMDA receptor in Nras driven p53 deficient mouse HCC cell membranes assessed as LPS-stimulated PGE2 levels at 10 uM after 24 hrs by LC-MS/MS method (reference value: 162 +/- 7%); parameters: scale not given: the % may be the effect or the level left
Outline: (§2)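 Mouse Nras-driven p53−/− HCC cells in DMEM with 2 mM L-glutamine, 10% heat-inactivated FBS and penicillin/streptomycin. Cells incubated 24 h with or without antagonist, either without LPS or with 2.5 μg/mL LPS in the growth medium. Cells washed three times with ice-cold HBSS and lysed in acetonitrile on ice. PGE₂ in lysates measured by LC-MS/MS (LLOQ 1 nM) and expressed as % of control; n=3.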

Mus musculus [12] = species on record: Mus musculus; assay: Antagonist activity at NMDA receptor in Nras driven p53 deficient mouse HCC cell membranes assessed as inhibition of NMDA-induced intracellular Ca2+ transients at 20 uM […] by fluo-4AM dye-based fluorescence assay
Outline: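 Intact murine HCC cells loaded with 5 μM Fluo-4-AM for 45 min, then washed out for 20 min in BSS (mM: 2.5 KCl, 152 NaCl, 10 glucose, 2 CaCl₂, 10 HEPES, pH 7.4). 150 μM NMDA applied for 15 s by fast perfusion, alone or together with antagonist. Fluorescence imaged with 495 nm excitation on a CCD camera. Read-out is the percentage of cells showing induced Ca²⁺ transients; n=5.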

Mus musculus [13] = species on record: Mus musculus; assay: Antagonist activity at NMDA receptor in Nras driven p53 deficient mouse HCC cell membranes assessed as PGE2 levels at 10 uM after 24 hrs by LC-MS/MS method relative to control; parameters: scale not given: the % may be the effect or the level left; outline: as §2
Mus musculus [14] = species on record: Mus musculus; assay: Antagonist activity at NMDA receptor in Nras driven p53 deficient mouse HCC cell membranes assessed as potentiation of 1 uM sorafenib-mediated antiproliferative activity by measuring cell viability at 100 uM after 72 hrs by resazurin assay (reference value: […] +/- […]%)
Mus musculus [15] = species on record: Mus musculus; assay: Antagonist activity at NMDA receptor in Nras driven p53 deficient mouse HCC cell membranes assessed as potentiation of 2.5 uM sorafenib-mediated antiproliferative activity by measuring cell viability at 100 uM after 72 hrs by resazurin assay (reference value: […] +/- […]%)
Mus musculus [16] = species on record: Mus musculus; assay: Antagonist activity at NMDA receptor in Nras driven p53 deficient mouse HCC cell membranes assessed as potentiation of 5 uM sorafenib-mediated antiproliferative activity by measuring cell viability at 100 uM after 72 hrs by resazurin assay (reference value: […] +/- […]%)
Mus musculus [17] = species on record: Mus musculus; assay: Antagonist activity at NMDA receptor in Nras driven p53 deficient mouse HCC cell membranes assessed as potentiation of 10 uM sorafenib-mediated antiproliferative activity by measuring cell viability at 100 uM after 72 hrs by resazurin assay (reference value: […] +/- […]%)
[18] = Antiproliferative activity against Nras driven p53 deficient mouse HCC cells assessed as cell viability at 100 uM after 72 hrs by resazurin assay relative to control; assay type: functional; details: read-out: Activity

SMILES	Ki [1]	IC50 [2]	IC50 [3]	Ki [4]	Ki [5]	Ki [6]	other results
N#Cc1cccc([C@H]2CCN[C@@H]2C(=O)O)c1	> 1000 µM	> 100 µM	> 100 µM	> 100 µM	> 1000 µM	> 1000 µM	–
O=C(O)[C@H]1NCC[C@@H]1c1cccc(Cl)c1	> 100 µM	> 100 µM	> 100 µM	> 100 µM	> 100 µM	> 100 µM	–
O=C(O)[C@H]1NCC[C@@H]1c1ccc(O)c(O)c1	–	> 100 µM	> 100 µM	35 µM	–	–	pKi [4]: 4.46
O=C(O)[C@H]1NCC[C@@H]1c1cccc(C(F)(F)F)c1	> 100 µM	> 100 µM	> 100 µM	> 100 µM	> 100 µM	> 100 µM	–
Nc1cccc([C@H]2CCN[C@@H]2C(=O)O)c1	–	> 100 µM	> 100 µM	> 100 µM	–	–	–
N[C@H](CCCP(=O)(O)O)C(=O)O	–	–	–	–	–	–	Ki [7]: 0.39 µM; Ki [8]: 2.8 µM; Ki [9]: 5.9 µM; Ki [10]: 21 µM; Activity (Mus musculus [11]): 110%; inhibition (Mus musculus [12]): Active; Activity (Mus musculus [13]): 58%; Activity (Mus musculus [14]): 70%; Activity (Mus musculus [15]): 63%; Activity (Mus musculus [16]): 44%; Activity (Mus musculus [17]): 16%; viability at 100 µM [18]: 79%
O=C(O)[C@H]1NCC[C@@H]1c1cccc(B(O)O)c1	> 100 µM	> 100 µM	> 100 µM	> 100 µM	> 1000 µM	> 1000 µM	–
NC(=O)c1cccc([C@H]2CCN[C@@H]2C(=O)O)c1	> 100 µM	> 100 µM	> 100 µM	> 100 µM	> 100 µM	> 100 µM	–
Cl.O=C(O)c1cc([C@H]2CCN[C@@H]2C(=O)O)ccc1F	11 µM	> 100 µM	59 µM	4.6 µM	12 µM	> 100 µM	pIC50 [3]: 4.23; pKi [4]: 5.34
O=C(O)c1cc([C@H]2CCN[C@@H]2C(=O)O)ccc1Br	> 100 µM	> 100 µM	> 100 µM	–	> 100 µM	> 100 µM	–
Cc1ccc([C@H]2CCN[C@@H]2C(=O)O)cc1C(=O)O	> 100 µM	> 100 µM	> 100 µM	–	> 100 µM	> 100 µM	–
